Data set [1] relates to CYP3A4 (Homo sapiens). Description: Activity of human recombinant CYP3A4 assessed as ((3R,4S,5S,6R)-4-((2R,3R)-3-(((R)-3,3-dimethyloxiran-2-yl)methyl)-2-methyloxiran-2-yl)-5-methoxy-1-oxaspiro[2.5]octan-6-yl ((R)-1-amino-3-methyl-1-oxobutan-2-yl)carbamate) formation. Conditions: recombinant enzyme.
The test system of data set [2] is CYP3A5 (Homo sapiens). Description: Activity of human recombinant CYP3A5 assessed as ((3R,4S,5S,6R)-5-methoxy-4-((2R,3R)-2-methyl-3-(3-methylbut-2-en-1-yl)oxiran-2-yl)-1-oxaspiro[2.5]octan-6-yl ((R)-1-amino-3-hydroxy-3-methyl-1-oxobutan-2-yl)carbamate) formation. The settings on record: recombinant enzyme.
The subject of data set [3] is CYP3A5 (Homo sapiens). Description: Ratio of Vmax to Km for human recombinant CYP3A5 assessed as ((3R,4S,5S,6R)-5-methoxy-4-((2R,3R)-2-methyl-3-(3-methylbut-2-en-1-yl)oxiran-2-yl)-1-oxaspiro[2.5]octan-6-yl ((R)-1-amino-3-hydroxy-3-methyl-1-oxobutan-2-yl)carbamate) formation. The settings on record: recombinant enzyme.
Data set [4] has as its system CYP3A5 (Homo sapiens). Description: Activity of human recombinant CYP3A5 assessed as ((3R,4S,5S,6R)-4-((2R,3R)-3-(((S)-3,3-dimethyloxiran-2-yl)methyl)-2-methyloxiran-2-yl)-5-methoxy-1-oxaspiro[2.5]octan-6-yl ((R)-1-amino-3-methyl-1-oxobutan-2-yl)carbamate) formation per pmol of enzyme.
The subject of data set [5] is CYP3A5 (Homo sapiens). Nature of the data set: Ratio of Vmax to Km for human recombinant CYP3A5 assessed as ((3R,4S,5S,6R)-4-((2R,3R)-3-((E)-4-hydroxy-3-methylbut-2-en-1-yl)-2-methyloxiran-2-yl)-5-methoxy-1-oxaspiro[2.5]octan-6-yl((R)-1-amino-3-methyl-1-oxobutan-2-yl)carbamate) formation. The settings on record: recombinant enzyme.
The subject of data set [6] is Rattus norvegicus. Nature of the data set: Inhibition of MetAP2 level in Sprague-Dawley rat thymus assessed as free enzyme level at 0.3 mg/kg, iv by ELISA. Set-up: dose 0.3 mg/kg. Type of data set: functional, organism-based. In a few lines: (§1)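 Male Sprague-Dawley rats (200-225 g, n=3 per group) were dosed once IV at 0.3 mg/kg or PO at 0.3 or 3.0 mg/kg, in 11% HPCD in water. Blood, liver, lung, thymus and pooled non-mesenteric lymph nodes were taken at ~24 h and lysed or homogenized with NP-40. Free MetAP2 was measured by ELISA and expressed as % of vehicle.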

The nature of data set [7]: Oral steady-state volume of distribution in non-Hodgkin lymphoma patient at 15 mg, po alternate days for 21 days. Type of data set: ADME, organism-based. The settings on record: human, in vivo, read-out: Vss/F. A digest of the protocol: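 Non-Hodgkin lymphoma patients given oral capsules every other day for 21 days. Plasma sampled predose and at 15, 30 min and 1, 2, 3, 4, 6, 8, 24, 48 h after the first dose. Protein precipitated, extract reconstituted, parent and metabolites quantified by validated LC-MS/MS. CL/F and Vss/F derived from the administered dose.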

Data set [8] is described as follows: Metabolic stability in monkey liver microsomes assessed as retention time of ((3R,4S,5S,6R)-5-methoxy-4-((2R,3R)-2-methyl-3-(3-methylbut-2-en-1-yl)oxiran-2-yl)-1-oxaspiro[2.5]octan-6-yl ((R)-1-amino-3-hydroxy-3-methyl-1-oxobutan-2-yl)carbamate) at 5 mM by LC/MS analysis. Type of data set: ADME, Macaca mulatta. Conditions: rhesus monkey, 5000 µM. In a few lines: (§2)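 Liver microsomes (pooled male/female) in 100 mM KPO4 pH 7.4 with PPI-2458 (5 mM stock), pre-incubated 5 min at 37°C, then 10 mM NADPH added; 20 min at 37°C with shaking. Time-zero and no-NADPH controls. Quenched with CH3CN; supernatant dried and redissolved in water. Analysed by LC-MS, ESI+ full scan 300–800 amu, C18 column, 10→50% B gradient.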

For the next data set, the system named is Liver. Nature of the data set: Metabolic stability in mouse liver microsomes assessed as retention time of ((3R,4S,5S,6R)-4-((2R,3R)-3-(((R)-3,3-dimethyloxiran-2-yl)methyl)-2-methyloxiran-2-yl)-5-methoxy-1-oxaspiro[2.5]octan-6-yl ((R)-1-amino-3-methyl-1-oxobutan-2-yl)carbamate) at 5 mM by LC/MS analysis. It is filed as ADME. The settings on record: 5000 µM. A digest of the protocol: as §2
(In general: Liver microsomes are a subcellular fraction often used to study metabolism.)

In data set [9] the test system is Liver microsome. Nature of the data set: Metabolic stability in human liver microsomes assessed as retention time of ((3R,4S,5S,6R)-4-((2R,3R)-3-((E)-4-hydroxy-3-methylbut-2-en-1-yl)-2-methyloxiran-2-yl)-5-methoxy-1-oxaspiro[2.5]octan-6-yl((R)-1-amino-3-methyl-1-oxobutan-2-yl)carbamate) at 5 mM by LC/MS analysis. Conditions: 5000 µM. It is filed as ADME. A digest of the protocol: as §2

Data set [10] addresses Methionine aminopeptidase 2 (Homo sapiens) (UniProt P50579). Nature of the data set: Inhibition of human MetAP2 assessed as remaining enzyme activity after 8 hrs. Set-up: concentration or dose not given beside the values. In a few lines: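 The hMetAP2 assay follows the fraction of active enzyme remaining during an 8 h incubation with inhibitor, relative to an enzyme-only control.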

Data set [11] has as its system Rattus norvegicus. Nature of the data set: Inhibition of MetAP2 level in Sprague-Dawley rat whole blood assessed as free enzyme level at 0.3 mg/kg, po by ELISA. It is filed as functional, organism-based. Set-up: dose 0.3 mg/kg. In a few lines: as §1
(In general: An ELISA detects its analyte on a solid surface through an enzyme-linked reagent.)

Data set [12] relates to Liver microsome. Description: Metabolic stability in human liver microsomes assessed as retention time of ((3R,4S,5S,6R)-4-((2R,3R)-3-(((S)-3,3-dimethyloxiran-2-yl)methyl)-2-methyloxiran-2-yl)-5-methoxy-1-oxaspiro[2.5]octan-6-yl ((R)-1-amino-3-methyl-1-oxobutan-2-yl)carbamate) at 5 mM by LC/MS analysis. Type of data set: ADME. The settings on record: 5000 µM.
Data set [13] concerns CYP3A4 (Homo sapiens). Description: Ratio of Vmax to Km for human recombinant CYP3A4 assessed as ((3R,4S,5S,6R)-4-((2R,3R)-3-(((S)-3,3-dimethyloxiran-2-yl)methyl)-2-methyloxiran-2-yl)-5-methoxy-1-oxaspiro[2.5]octan-6-yl ((R)-1-amino-3-methyl-1-oxobutan-2-yl)carbamate) formation. Conditions: recombinant enzyme.
The subject of data set [14] is Rattus norvegicus. Description: Inhibition of MetAP2 level in Sprague-Dawley rat lung assessed as free enzyme level at 0.3 mg/kg, iv by ELISA. Type of data set: functional, organism-based. The arrangement: dose 0.3 mg/kg. In a few lines: as §1

Active and inactive are the calls of the source. The calls are words filed in the database; no cut-off is given here.

Methionine aminopeptidase 2 (Homo sapiens), sequence (P50579 2-478 limits assumed): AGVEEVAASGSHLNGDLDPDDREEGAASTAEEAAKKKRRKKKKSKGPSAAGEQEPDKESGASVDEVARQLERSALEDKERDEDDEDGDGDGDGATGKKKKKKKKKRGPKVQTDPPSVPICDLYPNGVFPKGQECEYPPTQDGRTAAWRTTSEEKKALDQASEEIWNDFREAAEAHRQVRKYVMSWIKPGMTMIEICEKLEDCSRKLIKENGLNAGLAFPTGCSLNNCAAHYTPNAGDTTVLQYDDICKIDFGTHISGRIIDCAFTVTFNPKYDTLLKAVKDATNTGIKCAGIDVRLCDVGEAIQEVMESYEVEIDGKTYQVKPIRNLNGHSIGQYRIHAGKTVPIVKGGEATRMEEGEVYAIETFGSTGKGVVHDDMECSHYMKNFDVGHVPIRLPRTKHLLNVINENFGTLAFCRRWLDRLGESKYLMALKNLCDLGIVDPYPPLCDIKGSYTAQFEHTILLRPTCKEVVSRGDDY

Regarding `CO[C@@H]1[C@H](OC(=O)N[C@@H](C(N)=O)C(C)C)CC[C@]2(CO2)[C@H]1[C@@]1(C)O[C@@H]1CC=C(C)C` [PPI-2458], the Km in the data set on CYP3A4 (Homo sapiens) [1] and in the data set on CYP3A5 (Homo sapiens) [2] was 17 µM throughout. In addition, the Vmax/Km in the data set on CYP3A5 (Homo sapiens) [3] is 0.09 µL/min; in the data set with CYP3A5 (Homo sapiens) [5], 0.031 µL/min; with CYP3A4 (Homo sapiens) [13], 0.19 µL/min. The Vmax (usually the top rate of the reaction or transport when substrate is in excess) in the data set with CYP3A5 (Homo sapiens) [4] is 1.42 pmol/min. The inhibition result in the data set on Rattus norvegicus [6], with Rattus norvegicus [11] and in the data set with Rattus norvegicus [14] was “Active” in each case. The Vd/F in data set [7] stood at 415 L. Further, the Drug metabolism entry (in data set [8]; in the data set on Liver; with Liver microsome [9]; with Liver microsome [12]) was “metabolite_detected” throughout. For the same compound, the Activity in [10] was determined as 2.8%.

These data come from ChEMBL document CHEMBL3526018, “Metabolites of PPI-2458, a selective, irreversible inhibitor of methionine aminopeptidase-2: structure determination and in vivo activity” (Drug Metab Dispos, 2013).
